{"source": "ChEMBL document CHEMBL1157970", "about": "“Quercetin as the active principle of Hypericum hircinum exerts a selective inhibitory activity against MAO-A: extraction, biological analysis, and computational study” (J Nat Prod, 2006)", "key": {"Mus musculus [1]": {"tested_on": "Mus musculus", "assay": "Increase in duration of immobility in CD1 mouse at 10 mg/kg, ip by forced swimming test relative to control", "type": "functional, organism-based", "parameters": "dose 10 mg/kg", "outline": "(§1)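 Male CD1 mice, 25-28 g, n = 10 per group. Two-day protocol: 15-min pretest swim in a cylinder of 25 °C water. After 24 h, a 10-min videotaped test session 60 min after ip injection of drug suspended in 0.5% CMC, given at 0.01 mL/g. Immobility time is compared with naïve and CMC groups by two-way ANOVA and Duncan test, p < 0.05.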"}, "Mus musculus [2]": {"tested_on": "Mus musculus", "assay": "Increase in duration of immobility in CD1 mouse at 10 mg/kg, ip by forced swimming test relative to carboxy methyl cellulose", "type": "functional, organism-based", "parameters": "dose 10 mg/kg", "outline": "as §1"}, "[3]": {"target": "T1, Amine oxidase [flavin-containing] A (Bos taurus, UniProt P21398)", "T1 sequence (P21398 whole entry)": "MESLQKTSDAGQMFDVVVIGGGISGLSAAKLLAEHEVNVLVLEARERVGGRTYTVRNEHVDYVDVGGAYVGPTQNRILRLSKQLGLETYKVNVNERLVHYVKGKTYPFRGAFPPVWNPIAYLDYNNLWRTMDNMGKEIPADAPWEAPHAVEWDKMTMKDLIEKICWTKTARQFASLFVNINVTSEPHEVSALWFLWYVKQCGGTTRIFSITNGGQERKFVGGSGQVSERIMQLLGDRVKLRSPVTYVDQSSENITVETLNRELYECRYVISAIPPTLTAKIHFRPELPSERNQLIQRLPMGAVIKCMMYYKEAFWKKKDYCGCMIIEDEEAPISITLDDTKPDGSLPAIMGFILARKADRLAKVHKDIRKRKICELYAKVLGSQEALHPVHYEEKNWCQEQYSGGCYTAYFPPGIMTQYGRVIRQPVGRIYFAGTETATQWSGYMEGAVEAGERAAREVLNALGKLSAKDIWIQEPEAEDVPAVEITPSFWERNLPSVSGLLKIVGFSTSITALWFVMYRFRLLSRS", "assay": "Inhibition of bovine MAO-A by fluorimetric method", "outline": "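Beef brain mitochondria (6 mg/mL) in K3PO4 buffer pH 7.4 with kynuramine substrate (four concentrations, 5 μM to 0.1 mM). Preincubated 30 min at 38 °C with 0.5 μM L-deprenyl to isolate MAO-A. Drug in DMSO; incubated 30 min at 38 °C, stopped with HClO4, supernatant into NaOH, read fluorimetrically. Means of three or more experiments run in duplicate.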"}, "[4]": {"target": "T2, Amine oxidase [flavin-containing] B (Bos taurus, UniProt P56560)", "T2 sequence (P56560 whole entry)": "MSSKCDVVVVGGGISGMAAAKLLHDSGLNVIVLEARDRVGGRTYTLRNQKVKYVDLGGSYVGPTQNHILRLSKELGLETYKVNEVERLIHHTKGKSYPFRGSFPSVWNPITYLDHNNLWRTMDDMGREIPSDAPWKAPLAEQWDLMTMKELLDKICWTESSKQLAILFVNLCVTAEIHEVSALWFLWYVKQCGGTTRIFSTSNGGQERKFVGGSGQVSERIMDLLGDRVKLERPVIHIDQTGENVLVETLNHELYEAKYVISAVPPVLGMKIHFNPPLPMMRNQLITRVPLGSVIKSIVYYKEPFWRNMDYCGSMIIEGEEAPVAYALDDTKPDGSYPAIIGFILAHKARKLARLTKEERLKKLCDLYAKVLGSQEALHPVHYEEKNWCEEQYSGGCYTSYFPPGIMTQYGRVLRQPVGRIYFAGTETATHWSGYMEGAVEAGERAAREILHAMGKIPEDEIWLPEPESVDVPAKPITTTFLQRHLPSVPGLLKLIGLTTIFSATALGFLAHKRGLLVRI", "assay": "Inhibition of bovine MAO-B by fluorimetric method", "outline": "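Bovine brain mitochondria (6 mg/mL) in 0.25 M potassium phosphate buffer pH 7.4; preincubated 30 min at 38 °C with 0.05 μM clorgyline to isolate MAO-B. Kynuramine substrate at four levels, 5 μM to 0.1 mM; inhibitor added from DMSO; 30 min at 38 °C, stopped with HClO4, centrifuged, supernatant into 0.1 N NaOH, fluorimetric read-out. Means of ≥3 experiments in duplicate.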"}, "Mus musculus [5]": {"tested_on": "Mus musculus", "assay": "Induction of behavioral effects in CD1 mouse at 1 mg/kg, ip by forced swimming test relative to control", "type": "functional, organism-based", "parameters": "dose 1 mg/kg", "outline": "as §1"}, "Mus musculus [6]": {"tested_on": "Mus musculus", "assay": "Induction of behavioral effects in CD1 mouse at 1 mg/kg, ip by forced swimming test relative to carboxy methyl cellulose", "type": "functional, organism-based", "parameters": "dose 1 mg/kg", "outline": "as §1"}, "Mus musculus [7]": {"tested_on": "Mus musculus", "assay": "Induction of behavioral effects in CD1 mouse at 10 mg/kg, ip by forced swimming test relative to control", "type": "functional, organism-based", "parameters": "dose 10 mg/kg", "outline": "as §1"}, "Mus musculus [8]": {"tested_on": "Mus musculus", "assay": "Induction of behavioral effects in CD1 mouse at 10 mg/kg, ip by forced swimming test relative to carboxy methyl cellulose", "type": "functional, organism-based", "parameters": "dose 10 mg/kg", "outline": "as §1"}, "Mus musculus [9]": {"tested_on": "Mus musculus", "assay": "Effect on duration of immobility in CD1 mouse at 1 mg/kg, ip by forced swimming test relative to control", "type": "functional, organism-based", "parameters": "dose 1 mg/kg", "outline": "as §1"}, "Mus musculus [10]": {"tested_on": "Mus musculus", "assay": "Effect on duration of immobility in CD1 mouse at 1 mg/kg, ip by forced swimming test relative to carboxy methyl cellulose", "type": "functional, organism-based", "parameters": "dose 1 mg/kg", "outline": "as §1"}, "Mus musculus [11]": {"tested_on": "Mus musculus", "assay": "Effect on duration of immobility in CD1 mouse at 10 mg/kg, ip by forced swimming test relative to control", "type": "functional, organism-based", "parameters": "dose 10 mg/kg", "outline": "as §1"}, "Mus musculus [12]": {"tested_on": "Mus musculus", "assay": "Effect on duration of immobility in CD1 mouse at 10 mg/kg, ip by forced swimming test relative to carboxy methyl cellulose", "type": "functional, organism-based", "parameters": "dose 10 mg/kg", "outline": "as §1"}, "Mus musculus [13]": {"tested_on": "Mus musculus", "assay": "Increase in duration of immobility in CD1 mouse at 1 mg/kg, ip by forced swimming test relative to control", "type": "functional, organism-based", "parameters": "dose 1 mg/kg", "outline": "as §1"}, "Mus musculus [14]": {"tested_on": "Mus musculus", "assay": "Increase in duration of immobility in CD1 mouse at 1 mg/kg, ip by forced swimming test relative to carboxy methyl cellulose", "type": "functional, organism-based", "parameters": "dose 1 mg/kg", "outline": "as §1"}}, "note": "Activity calls are given as the source filed them. The rule behind the calls is not given here.", "data": [{"smiles": "O=c1c(O)c(-c2ccc(O)c(O)c2)oc2cc(O)cc(O)c12", "note": "[QUERCETIN]", "values": [{"measurement": "Activity", "setting": "Mus musculus [1]", "value": "Active"}, {"measurement": "Activity", "setting": "Mus musculus [2]", "value": "Active"}, {"measurement": "IC50", "setting": "[3]", "value": 10, "unit": "nM"}, {"measurement": "IC50", "setting": "[4]", "value": 20, "unit": "µM"}, {"measurement": "Activity", "setting": "Mus musculus [5]", "value": "inactive"}, {"measurement": "Activity", "setting": "Mus musculus [6]", "value": "inactive"}, {"measurement": "Activity", "setting": "Mus musculus [7]", "value": "inactive"}, {"measurement": "Activity", "setting": "Mus musculus [8]", "value": "inactive"}, {"measurement": "Activity", "setting": "Mus musculus [9]", "value": "inactive"}, {"measurement": "Activity", "setting": "Mus musculus [10]", "value": "inactive"}, {"measurement": "Activity", "setting": "Mus musculus [11]", "value": "inactive"}, {"measurement": "Activity", "setting": "Mus musculus [12]", "value": "inactive"}, {"measurement": "Activity", "setting": "Mus musculus [13]", "value": "Active"}, {"measurement": "Activity", "setting": "Mus musculus [14]", "value": "Active"}]}]}
